Drawing on PubChem BioAssay, this text covers viability, differential viability (reversal) and inhibition for twelve compounds.

The nature of assay [1]: reduced viability of SK-BR-3 breast cancer cells – cell-based, 24 h, human, pilot screen (AID 572;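 active = viability at or below 10% of carrier control in both of two separate runs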;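 note: compound exposure lasted between 18 and 24 h rather than exactly 24 h; 100% = carrier-treated control wells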). The following applies: SK-BR-3 viability, CellTiter-Glo luminescence, at 10 µM, stronger effect = lower value. For orientation: Cellular ATP, detected with luciferase, serves as a proxy for viable cell number.
The nature of assay [2]: HUVEC growth inhibition – cell-based, human, primary screen (AID 575;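 active = viability at or below 30% in both replicate assays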;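 note: 100% = median of untreated cell wells with 0.1% DMSO on each plate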). The following applies: HUVEC proliferation, CellTiter-Glo luminescence, 72 h; at 10 µM; stronger effect = lower value. An outline of the steps:
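System: primary human umbilical vein endothelial cells; Quantity: 1250 endothelial cells in each well; Buffer or medium: supplemented EBM, 2% fetal bovine serum; Doses: one dose, 10 µM final, 0.1% DMSO; Incubation: 72 h compound incubation; Technique: ATP-based CellTiter-Glo luminescent read; Evaluation: percent of median DMSO-control luminescence; Controls: vehicle and MePR control wells.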

The nature of assay [3]: H69AR cell proliferation blockers – human, duplicate replicates, primary screen (AID 580;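 active = viability at or under a set limit in both replicates, limit being median viability minus 3 SD, cut at about 48% in these data, passing the limit was not always enough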;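 note: 100% = mean luminescence of untreated wells and 0% = no signal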). The following applies: H69AR lung tumor cells viability, ATP luminescence, 72 h; at 10 µM; stronger effect = lower value.
The nature of assay [4]: MRP1 drug-resistance reversers in H69AR cells – cell-based, doxorubicin co-treatment, pilot screen (AID 601). The following applies: CellTiter-Glo, 72 h, at 10 µM; for differential viability (reversal): stronger effect = higher value.
The nature of assay [5]: yeast transport mutant growth inhibition pilot in 384-well plates, post-Golgi transport modulator project (AID 636; in the data active = inhibition above about 31%). The following applies: absorbance 615 nm, about 18 h, stronger effect = higher value.
A short description of assay [6]: growth suppression of yeast trafficking mutant, preliminary HTS, modulators of trafficking downstream of Golgi apparatus project, 1536-format plate, OD 615 nm (AID 637; in the data active = inhibition above about 30%). The following applies: yeast transport mutant growth, absorbance 615 nm, 18 h; stronger effect = higher value.
The mark [7] stands for this setting: H69AR cells + 2 uM doxorubicin, measured here: viability with 2 uM doxorubicin, stronger effect = lower value.
Setting [8] is: H69AR cells, compound alone cytotoxicity.

Calls of active or inactive are those of the source.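 Rule for the calls, unless noted: active = viability loss from added drug above about 55%, and viability with drug at most 40%, in both replicates (limit read from the data, passing the limit was not always enough); inconclusive = both conditions met in only one replicate; inactive = neither replicate meets both conditions.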

In general, viability refers to a read-out of living cells in per cent, often relative to untreated cells. As usually defined, the inhibition is the relative decrease from the control value, in per cent. Consider `CCN(C(=O)c1ccnc(C(C)(C)C)c1)c1ccccc1`, for which the viability was 88% (inactive) in assay [1]; 94.4% (inactive) in assay [2]; 79.2% (inactive) in assay [3]; 83.3% in assay [4] (setting [7]); 79.2% in assay [4] (setting [8]). Also, the differential viability (reversal) in assay [4] (H69AR cells + 2 uM doxorubicin) is -4.02% (inactive). For the same compound, the inhibition in assay [5] is -6.85% (inactive); in assay [6] it was 2% (inactive).

For the compound `O=C(CSc1nnc(-c2ccco2)n1-c1ccccc1)N1CCN(C(=O)c2ccco2)CC1`, the viability was 137% (inactive) in assay [1]; 80.3% (inactive) in assay [2]; 84.4% (inactive) in assay [3]; 85.9% in assay [4] (setting [7]); 84.4% in assay [4] (setting [8]). For the same compound, the differential viability (reversal) in assay [4] (H69AR cells + 2 uM doxorubicin) was -1.54% (inactive). Also, the inhibition was -1.17% (inactive) in assay [5] and -0.82% (inactive) in assay [6].

On to `O=C(Nc1ncc2c(n1)CC(c1ccccc1)CC2=O)c1ccco1` (stereo unspecified), for which the viability in assay [1] was 102% (inactive); in assay [2], 98.3% (inactive); in assay [3] it was 81.8% (inactive); in assay [4] (setting [7]), 76.7%; in assay [4] (setting [8]), 81.8%. For the same compound, the differential viability (reversal) in assay [4] (H69AR cells + 2 uM doxorubicin) was 5.16% (inactive). Further, the inhibition in assay [5] was -5.21% (inactive); in assay [6], -0.16% (inactive).

Take `CCC(=O)N(Cc1ccco1)c1nc(-c2cc(OC)ccc2OC)cs1`: the viability in assay [1] is 105% (inactive); in assay [2] it was 42.8% (inactive); in assay [3], 69.3% (inactive); in assay [4] (setting [7]) it was 70.2%; in assay [4] (setting [8]) it was 69.3%. Moreover, the differential viability (reversal) in assay [4] (H69AR cells + 2 uM doxorubicin) was -0.87% (inactive). Besides, the inhibition in assay [5] is -2% (inactive); in assay [6] it was -2.91% (inactive).

With `CC(=O)c1ccc(N2CCN(C(=O)c3cc(C)on3)CC2)cc1`, the viability in assay [1] was 100% (inactive); in assay [2], 97.7% (inactive); in assay [3], 111% (inactive); in assay [4] (setting [7]), 98.9%; in assay [4] (setting [8]), 111%. Besides, the differential viability (reversal) in assay [4] (H69AR cells + 2 uM doxorubicin) was 12.4% (inactive). In addition, the inhibition in assay [5] is -6.99% (inactive); in assay [6], -3.82% (inactive).

Regarding `Cc1c(Cl)cccc1NC(=O)CCN1CCCCCC1`, the viability in assay [1] was 116% (inactive); in assay [2], 103% (inactive); in assay [3], 88.3% (inactive); in assay [4] (setting [7]), 86.2%; in assay [4] (setting [8]) it was 88.3%. For the same compound, the differential viability (reversal) in assay [4] (H69AR cells + 2 uM doxorubicin) is 2.1% (inactive). Further, the results for the inhibition in assay [5] and in assay [6] were -6.85% (inactive) and 5.64% (inactive), respectively.

Consider `CC(=O)C1=C(O)C(=O)N(C2CCCCC2)C1c1ccccc1` (stereo unspecified), for which the viability was 107% (inactive) in assay [1]; 98.6% (inactive) in assay [2]; 97.3% (inactive) in assay [3]; 86.4% in assay [4] (setting [7]); 97.3% in assay [4] (setting [8]). Moreover, the differential viability (reversal) in assay [4] (H69AR cells + 2 uM doxorubicin) was 10.9% (inactive). For the same compound, the inhibition in assay [5] is -8.08% (inactive); in assay [6], 5.32% (inactive).

Regarding `COC(=O)c1ccccc1OCC(=O)NC1CCCCC1`, the viability is 96% (inactive) in assay [1]; 106% (inactive) in assay [2]; 90.2% (inactive) in assay [3]; 91.9% in assay [4] (setting [7]); 90.2% in assay [4] (setting [8]). The differential viability (reversal) in assay [4] (H69AR cells + 2 uM doxorubicin) was -1.72% (inactive). The results for the inhibition in assay [5] and in assay [6] were -5.21% (inactive) and -6.77% (inactive), respectively.

In the case of `O=C1c2ccccc2-c2ccc(C(=O)N3CCOCC3)cc21`, the viability in assay [1] was 87% (inactive); in assay [2], 105% (inactive); in assay [3], 89.7% (inactive); in assay [4] (setting [7]), 92.5%; in assay [4] (setting [8]), 89.7%. For the same compound, the differential viability (reversal) in assay [4] (H69AR cells + 2 uM doxorubicin) is -2.82% (inactive). The inhibition is -2.7% (inactive) in assay [5] and 29.4% (inactive) in assay [6].

`O=C(CSCc1n[nH]c(=O)[nH]1)NCCOc1cccc(Oc2ccccc2)c1`: the viability in assay [1] was 103% (inactive); in assay [2], 102% (inactive); in assay [3], 104% (inactive); in assay [4] (setting [7]), 100%; in assay [4] (setting [8]) it was 104%. For the same compound, the differential viability (reversal) in assay [4] (H69AR cells + 2 uM doxorubicin) was 3.55% (inactive). Further, the inhibition in assay [5] is -1.2% (inactive); in assay [6], 2.73% (inactive).

As to `COCCn1c(-c2ccco2)nc2nc3ccccc3nc21`, the viability was 99.5% (inactive) in assay [1]; 99.1% (inactive) in assay [2]; 77.3% (inactive) in assay [3]; 79.6% in assay [4] (setting [7]); 77.3% in assay [4] (setting [8]). Moreover, in assay [4] (H69AR cells + 2 uM doxorubicin), the differential viability (reversal) was -2.21% (inactive). The results for the inhibition in assay [5] and in assay [6] were -8.27% (inactive) and 3.28% (inactive), respectively.

As for `O=C(CN1C(=O)CCS(=O)(=O)c2ccccc21)Nc1cccc(F)c1`, the viability was 115% (inactive) in assay [1]; 115% (inactive) in assay [2]; 106% (inactive) in assay [3]; 96.5% in assay [4] (setting [7]); 106% in assay [4] (setting [8]). For the same compound, the differential viability (reversal) in assay [4] (H69AR cells + 2 uM doxorubicin) was 9.57% (inactive). The inhibition in assay [5] is 3.65% (inactive); in assay [6], -1.09% (inactive).
